From ChEMBL document CHEMBL1136716, “Tripeptide probes for tripeptidyl protease I production via gene transfer” (J Med Chem, 2003)

What was measured:
Format in all cases: functional, organism-based
Mus musculus [1] = species on record: Mus musculus; assay: Tested for Intensity of the Final Reaction Product ofTPP-I Histochemical Staining with compound in the presence of p-nitrobenzaldehyde in mouse kidney cell preparations
How it was run: (§1)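 Mice were given an anesthetic overdose, then perfused transcardially with 0.9% saline followed by 2% paraformaldehyde in 0.2 M phosphate buffer. Tissues were postfixed 2 h, cryoprotected in 25% sucrose and frozen. Cryostat sections (10 µm) were embedded in 0.5% celloidin and incubated at 37 °C for 4 h in 0.1 M acetate pH 4.5 with 1 mM substrate plus 1 mg/mL of the listed aldehyde. Staining was scored by microscopy on ≥5 sections/animal from ≥3 animals.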

Mus musculus [2] = species on record: Mus musculus; assay: Tested for Intensity of the Final Reaction Product ofTPP-I Histochemical Staining with compound in the presence of p-anisaldehyde in mouse kidney cell preparations;; how it was run: as §1
Mus musculus [3] = species on record: Mus musculus; assay: Tested for Intensity of the Final Reaction Product ofTPP-I Histochemical Staining with compound in the presence of benzaldehyde in mouse kidney cell preparations; how it was run: as §1
Mus musculus [4] = species on record: Mus musculus; assay: Tested for Color of the Final Reaction Product ofTPP-I Histochemical Staining with compound in the presence of benzaldehyde in mouse kidney cell preparations; yellow-greenautofluorescent color was observed; how it was run: as §1
Mus musculus [5] = species on record: Mus musculus; assay: Tested for Color of the Final Reaction Product ofTPP-I Histochemical Staining with compound in the presence of p-anisaldehyde in mouse kidney cell preparations; yellow-greenautofluorescent color was observed; how it was run: as §1
Mus musculus [6] = species on record: Mus musculus; assay: Tested for Color of the Final Reaction Product ofTPP-I Histochemical Staining with compound in the presence of p-nitrobenzaldehyde in mouse kidney cell preparations; yellow-greenautofluorescent color was observed; how it was run: as §1
Mus musculus [7] = species on record: Mus musculus; assay: Tested for Intensity of the Final Reaction Product ofTPP-I Histochemical Staining with compound in the presence of benzaldehyde in mouse kidney cell preparations;; how it was run: as §1
Mus musculus [8] = species on record: Mus musculus; assay: Tested for Color of the Final Reaction Product ofTPP-I Histochemical Staining with compound in the presence of p-nitrobenzaldehyde in mouse kidney cell preparations; yellow-greencolor was observed; how it was run: as §1
Mus musculus [9] = species on record: Mus musculus; assay: Tested for Intensity of the Final Reaction Product ofTPP-I Histochemical Staining with compound in the presence of p-nitrobenzaldehyde in mouse kidney cell preparations;; how it was run: as §1
Mus musculus [10] = species on record: Mus musculus; assay: Tested for Color of the Final Reaction Product ofTPP-I Histochemical Staining with compound in the presence of benzaldehyde in mouse kidney cell preparations; yellow-green color was observed; how it was run: as §1
Mus musculus [11] = species on record: Mus musculus; assay: Tested for Color of the Final Reaction Product ofTPP-I Histochemical Staining with compound in the presence of p-anisaldehyde in mouse kidney cell preparations; yellow-green color was observed; how it was run: as §1
Mus musculus [12] = species on record: Mus musculus; assay: Tested for Color of the Final Reaction Product ofTPP-I Histochemical Staining with compound in the presence of benzaldehyde in mouse kidney cell preparations; brown color was observed; how it was run: as §1
Mus musculus [13] = species on record: Mus musculus; assay: Tested for Color of the Final Reaction Product ofTPP-I Histochemical Staining with compound in the presence of p-nitrobenzaldehyde in mouse kidney cell preparations; brown color was observed; how it was run: as §1

Row | Compound | Activity (Mus musculus [1]) | Activity (Mus musculus [2]) | Activity (Mus musculus [3]) | Activity (Mus musculus [4]) | Activity (Mus musculus [5]) | Activity (Mus musculus [6]) | Activity (Mus musculus [7]) | Activity (Mus musculus [8]) | Activity (Mus musculus [9]) | Activity (Mus musculus [10]) | Activity (Mus musculus [11]) | Activity (Mus musculus [12]) | Activity (Mus musculus [13])
1 | C[C@H](NC(=O)[C@@H]1CCCN1C(=O)CN)C(=O)n1nc2cccc3c2c1-c1cccc(Cl)c1C3=O | yellow-greenautofluorescent color was observed | yellow-greenautofluorescent color was observed | yellow-greenautofluorescent color was observed | yellow-greenautofluorescent color was observed | yellow-greenautofluorescent color was observed | yellow-greenautofluorescent color was observed | – | – | – | – | – | – | –
2 | CC(NC(=O)[C@H](C)N)C(=O)N[C@@H](Cc1ccccc1)C(=O)NNc1ccc2c(c1)C(=O)c1ccccc1C2=O (stereo partly specified) | – | yellow-green color was observed | – | – | – | – | yellow-green color was observed | yellow-green color was observed | yellow-green color was observed | yellow-green color was observed | yellow-green color was observed | – | –
3 | NCC(=O)N1CCC[C@H]1C(=O)N[C@@H](CO)C(=O)NNc1cccc2c1C(=O)c1ccccc1C2=O | brown color was observed | – | brown color was observed | – | – | – | – | – | – | – | – | brown color was observed | brown color was observed
